Calls of active or inactive are those of the source. The calls are words filed in the database; no cut-off is given here.
What was measured:
[1] = target: T1, Proteasome component C5 (Homo sapiens) (UniProt P20618); test: Inhibition of immunoproteasome caspase-like activity in human […] using […] as substrate pretreated for 2 hrs followed by substrate addition measured after 10 mins by luminescence assay; type: cell-based
T1 sequence (whole entry): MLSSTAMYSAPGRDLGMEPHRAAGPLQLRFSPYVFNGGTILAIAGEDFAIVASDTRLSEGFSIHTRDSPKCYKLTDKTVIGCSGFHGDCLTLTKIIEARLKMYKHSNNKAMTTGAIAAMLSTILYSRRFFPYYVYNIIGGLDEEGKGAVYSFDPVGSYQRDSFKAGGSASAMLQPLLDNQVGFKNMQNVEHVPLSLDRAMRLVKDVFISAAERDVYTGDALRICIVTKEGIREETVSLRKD
Method in brief: (§1)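 Purified human 20S proteasome was used: constitutive enzyme from erythrocytes, immunoproteasome from PBMCs, each at 2.2 ng/µl. It was preincubated with inhibitor (0 to 10 µM) in 10 mM HEPES pH 7.3 for 2 h at 37 °C. An equal volume of luminogenic substrate was then added ([…], […], Suc-LLVY-Glo for β5), and luminescence was read 10 min later. Runs were in triplicate, and Ki-50 values were fitted and averaged.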

[2] = target: T2, Proteasome Macropain subunit MB1 (Homo sapiens) (UniProt P28074); test: Inhibition of immunoproteasome chymotrypsin-like activity in human […] using Suc-LLVY-Glo as substrate pretreated for 2 hrs followed by substrate addition measured after 10 mins by luminescence assay; type: cell-based; method in brief: as §1
T2 sequence (whole entry): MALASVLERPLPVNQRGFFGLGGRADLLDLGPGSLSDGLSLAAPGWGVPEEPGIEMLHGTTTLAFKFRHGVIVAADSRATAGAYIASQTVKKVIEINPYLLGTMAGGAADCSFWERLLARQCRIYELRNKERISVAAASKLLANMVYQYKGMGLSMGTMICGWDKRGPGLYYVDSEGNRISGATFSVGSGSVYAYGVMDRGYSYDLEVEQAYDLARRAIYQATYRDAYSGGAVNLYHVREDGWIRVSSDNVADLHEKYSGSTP

[3] = target: T1, Proteasome component C5 (Homo sapiens); test: Inhibition of 20s constitutive proteasome caspase-like activity in human erythrocytes using […] as substrate pretreated for 2 hrs followed by substrate addition measured after 10 mins by luminescence assay; type: cell-based; method in brief: as §1
SK-N-SH [4] = test: Cytotoxicity against human SK-N-SH cells assessed as reduction in cell viability at 0.01 to 1 uM after 24 hrs […]; type: functional
[5] = target: Proteasome Macropain subunit (Homo sapiens) (UniProt P49721); test: Inhibition of 20s constitutive proteasome trypsin-like activity in human erythrocytes using […] as substrate pretreated for 2 hrs followed by substrate addition measured after 10 mins by luminescence assay; type: cell-based; method in brief: as §1
Proteasome Macropain subunit (Homo sapiens), sequence (P49721 whole entry): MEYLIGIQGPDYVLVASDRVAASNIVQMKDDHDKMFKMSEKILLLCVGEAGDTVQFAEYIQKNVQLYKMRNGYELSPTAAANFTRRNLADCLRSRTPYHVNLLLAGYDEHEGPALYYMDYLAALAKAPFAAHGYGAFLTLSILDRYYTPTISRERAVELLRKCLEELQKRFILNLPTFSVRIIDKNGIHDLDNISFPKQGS

[6] = Cytotoxicity against human MYCN2 cells assessed as reduction in cell viability at 0.01 to 1 uM after 24 hrs […]; type: functional
[7] = target: Proteasome Macropain subunit (Homo sapiens) (UniProt P49721); test: Inhibition of immunoproteasome trypsin-like activity in human […] using […] as substrate pretreated for 2 hrs followed by substrate addition measured after 10 mins by luminescence assay; type: cell-based; method in brief: as §1
[8] = target: T2, Proteasome Macropain subunit MB1 (Homo sapiens); test: Stimulation of immunoproteasome chymotrypsin-like activity in human […] at 1 uM using Suc-LLVY-Glo as substrate pretreated for 2 hrs followed by substrate addition measured after 10 mins by luminescence assay; type: cell-based
SK-N-SH [9] = test: Cytotoxicity against human SK-N-SH cells assessed as reduction in cell viability after 24 hrs […]; type: functional, cell-based
Homo sapiens [10] = species: Homo sapiens; test: Cytotoxicity against human MYCN2 cells assessed as reduction in cell viability after 24 hrs […]; type: functional, cell-based
[11] = target: T2, Proteasome Macropain subunit MB1 (Homo sapiens); test: Inhibition of 20s constitutive proteasome chymotrypsin-like activity in human erythrocytes using Suc-LLVY-Glo as substrate pretreated for 2 hrs followed by substrate addition measured after 10 mins by luminescence assay; type: cell-based; method in brief: as §1
Homo sapiens [12] = species: Homo sapiens; test: Cytotoxicity against human SK-N-BE(2)C cells assessed as reduction in cell viability after 24 hrs […]; type: functional, cell-based
Homo sapiens [13] = species: Homo sapiens; test: Cytotoxicity against human MYCN2 cells assessed as reduction in cell viability at 0.1 to 1 uM after 24 hrs by […] assay; type: functional, cell-based
Method in brief: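 Human neuroblastoma cells were plated overnight in RPMI with 10% heat-inactivated FBS, penicillin (100 U/ml) and streptomycin (100 µg/ml), at 37 C and 5% CO₂. They were exposed to inhibitor at 0.01, 0.1 and 1 µM for 24 h. Viability was read with MTS reagent as absorbance at 490 nm. Two independent experiments were run, each in triplicate wells (n=6), and results are expressed relative to untreated control cells.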

SK-N-SH [14] = test: Cytotoxicity against human SK-N-SH cells assessed as reduction in cell viability at 0.1 to 1 uM after 24 hrs […]; type: functional, cell-based

| Compound | Ki50 [1] [µM] | Ki50 [2] [µM] | Ki50 [3] [µM] | Activity (SK-N-SH [4]) | Ki50 [5] [µM] | Activity [6] | Ki50 [7] [µM] | Activity [8] | Activity (SK-N-SH [9]) | Activity (Homo sapiens [10]) | inhibition [5] | inhibition [11] | inhibition [1] | Activity (Homo sapiens [12]) | inhibition [2] | inhibition [7] | inhibition [3] | Activity (Homo sapiens [13]) | Activity (SK-N-SH [14]) |
| --- | --- | --- | --- | --- | --- | --- | --- | --- | --- | --- | --- | --- | --- | --- | --- | --- | --- | --- | --- |
| COc1ccc(C[C@H](NC(=O)[C@H](C)NC(=O)CN2CCOCC2)C(=O)N[C@@H](Cc2ccccc2)C(=O)[C@]2(C)CO2)cc1 | 1.32 | 0.11 | 2.07 |  |  |  |  |  |  |  |  |  |  |  |  |  |  |  |  |
| CCCCCCCCCCCCNC(=O)N[C@H](C(=O)N[C@H]1CSCCNC(=O)/C=C/[C@H](C)NC1=O)C(C)C | > 10 | > 10 | > 10 | 30 - 50% | 1.76 | 30 - 50% | 1.39 |  |  |  |  |  |  |  |  |  |  |  |  |
| CC(C)Cc1ccc([C@H](C)C(=O)N[C@H](C(=O)N[C@H]2CSCCNC(=O)/C=C/[C@H](C)NC2=O)C(C)C)cc1 | > 10 | > 10 | > 10 |  | 1.07 |  | 0.74 | Active |  |  |  |  |  |  |  |  |  |  |  |
| C[C@H]1/C=C/C(=O)NCC[S+]([O-])C[C@H](NC(=O)c2cnccn2)C(=O)N1 (some centres undefined) |  |  |  |  |  |  |  |  | inactive | inactive | inactive | inactive | inactive | inactive | inactive | inactive | inactive |  |  |
| C[C@H]1/C=C/C(=O)NCCSC[C@H](NC(=O)c2cnccn2)C(=O)N1 |  |  |  |  |  |  |  |  | inactive | inactive | inactive | inactive | inactive | inactive | inactive | inactive | inactive |  |  |
| CC(C)[C@H](NC(=O)c1cnccn1)C(=O)N[C@H]1CSCCNC(=O)/C=C/[C@H](C)NC1=O | > 10 | > 10 | > 10 |  | 0.92 |  | 0.75 | Active |  |  |  |  |  |  |  |  |  |  |  |
| CCCCCCCCCCCCNC(=O)N[C@H](C(=O)N[C@H]1C[S+]([O-])CCNC(=O)/C=C/[C@H](C)NC1=O)C(C)C (some centres undefined) |  |  |  |  |  |  |  |  | inactive | inactive | inactive | inactive | inactive | inactive | inactive | inactive | inactive |  |  |
| CC(C)C[C@H](NC(=O)[C@H](Cc1ccccc1)NC(=O)c1cnccn1)B(O)O | 0.03 | 0.01 | 0.02 |  |  |  |  |  |  |  |  |  |  |  |  |  |  | Active | Active |

Reference: ChEMBL document CHEMBL4184191, “Immunoproteasome inhibition and bioactivity of thiasyrbactins” (2018)
